Assay results reported in ChEMBL document CHEMBL5724801, “EUbOPEN Chemogenomics Library - Multiplex” (2024).
Where “and” joins values, the source holds several entries; their conditions need not be identical. Identical values can stand only once.

Legend:
[1] = tested on: U2OS; assay: Multiplex assay against U2OS; assay type: toxicity, cell-based; conditions: human
Method in brief: (§1)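 Hoechst33342, BioTracker Green Microtubule Cytoskeleton Dye, MitoTracker Red and Annexin V Alexa Fluor 680 were added to live cells at seeding, and imaging on a CQ1 microscope at 37°C and 5% CO2 followed compound addition. Gating by CellPathfinder machine learning separated cells into Hoechst high-intensity objects or normal cells, then normal cells into healthy, pyknosed or fragmented nuclei, then pyknosed cells into mitotic or apoptotic. Per cents of healthy-nucleus cells are reported for the tubulin, mitochondrial-mass and membrane-permeability phenotypes.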

[2] = tested on: HEK-293T; assay: Multiplex assay against HEK293T; assay type: toxicity, cell-based; conditions: human; method in brief: as §1
[3] = 12 h, 1 µM, compound concentration 1 uM
[4] = 12 h, 10 µM, compound concentration 10 uM
[5] = 24 h, 1 µM, compound concentration 1 uM
[6] = 24 h, 10 µM, compound concentration 10 uM
[7] = 48 h, 1 µM, compound concentration 1 uM
[8] = 48 h, 10 µM, compound concentration 10 uM

O=C(O)Cc1ccccc1Nc1c(Cl)cccc1Cl [DICLOFENAC]
Population Apoptotic (%) [1, 3]: 90% and 84%
Population Fragmented Nuclei (%) [1, 3]: 15% and 13%
Population Healthy Nuclei (%) [1, 3]: 78% and 76%
Population Hoechst High Intensity Objects (%) [1, 3]: 5% and 0%
Population Membrane Permeable-Phenotype (%) [1, 3]: 4% and 5%
Population Mitochondria Different-Phenotype (%) [1, 3]: 4% and 2%
Population Mitotic Cells (%) [1, 3]: 10% and 15%
Population Normal (%) [1, 3]: 94% and 99%
Population Pyknosed Nuclei (%) [1, 3]: 6% and 10%
Population Tubulin-Different-Phenotype (%) [1, 3]: 4% and 2%
Total Cell Count [1, 3]: 164
Population Apoptotic (%) [1, 4]: 75% and 72%
Population Fragmented Nuclei (%) [1, 4]: 20% and 14%
Population Healthy Nuclei (%) [1, 4]: 68% and 76%
Population Hoechst High Intensity Objects (%) [1, 4]: 2% and 3%
Population Membrane Permeable-Phenotype (%) [1, 4]: 8%
Population Mitochondria Different-Phenotype (%) [1, 4]: 4% and 3%
Population Mitotic Cells (%) [1, 4]: 25% and 27%
Population Normal (%) [1, 4]: 97% and 96%
Population Pyknosed Nuclei (%) [1, 4]: 11% and 9%
Population Tubulin-Different-Phenotype (%) [1, 4]: 4% and 8%
Total Cell Count [1, 4]: 258
Population Apoptotic (%) [1, 5]: 92% and 87%
Population Fragmented Nuclei (%) [1, 5]: 15% and 19%
Population Healthy Nuclei (%) [1, 5]: 76% and 70%
Population Hoechst High Intensity Objects (%) [1, 5]: 4% and 3%
Population Membrane Permeable-Phenotype (%) [1, 5]: 2% and 5%
Population Mitochondria Different-Phenotype (%) [1, 5]: 2%
Population Mitotic Cells (%) [1, 5]: 7% and 12%
Population Normal (%) [1, 5]: 95% and 96%
Population Pyknosed Nuclei (%) [1, 5]: 7% and 10%
Population Tubulin-Different-Phenotype (%) [1, 5]: 2%
Total Cell Count [1, 5]: 191 and 165
Population Apoptotic (%) [1, 6]: 72% and 81%
Population Fragmented Nuclei (%) [1, 6]: 17% and 15%
Population Healthy Nuclei (%) [1, 6]: 72% and 77%
Population Hoechst High Intensity Objects (%) [1, 6]: 0% and 1%
Population Membrane Permeable-Phenotype (%) [1, 6]: 3% and 5%
Population Mitochondria Different-Phenotype (%) [1, 6]: 1% and 2%
Population Mitotic Cells (%) [1, 6]: 27% and 18%
Population Normal (%) [1, 6]: 99% and 98%
Population Pyknosed Nuclei (%) [1, 6]: 10% and 7%
Population Tubulin-Different-Phenotype (%) [1, 6]: 2% and 4%
Total Cell Count [1, 6]: 311 and 153
Population Apoptotic (%) [1, 7]: 100% and 83%
Population Fragmented Nuclei (%) [1, 7]: 17% and 15%
Population Healthy Nuclei (%) [1, 7]: 71% and 70%
Population Hoechst High Intensity Objects (%) [1, 7]: 4% and 3%
Population Membrane Permeable-Phenotype (%) [1, 7]: 4%
Population Mitochondria Different-Phenotype (%) [1, 7]: 2% and 4%
Population Mitotic Cells (%) [1, 7]: 0% and 16%
Population Normal (%) [1, 7]: 95% and 96%
Population Pyknosed Nuclei (%) [1, 7]: 10% and 14%
Population Tubulin-Different-Phenotype (%) [1, 7]: 2% and 4%
Total Cell Count [1, 7]: 271 and 216
Population Apoptotic (%) [1, 8]: 86% and 100%
Population Fragmented Nuclei (%) [1, 8]: 16% and 12%
Population Healthy Nuclei (%) [1, 8]: 73% and 75%
Population Hoechst High Intensity Objects (%) [1, 8]: 2% and 1%
Population Membrane Permeable-Phenotype (%) [1, 8]: 6%
Population Mitochondria Different-Phenotype (%) [1, 8]: 1%
Population Mitotic Cells (%) [1, 8]: 13% and 0%
Population Normal (%) [1, 8]: 97% and 98%
Population Pyknosed Nuclei (%) [1, 8]: 10% and 11%
Population Tubulin-Different-Phenotype (%) [1, 8]: 2% and 6%
Total Cell Count [1, 8]: 436 and 220
Population Apoptotic (%) [2, 3]: 36% and 52%
Population Fragmented Nuclei (%) [2, 3]: 7%
Population Healthy Nuclei (%) [2, 3]: 77% and 79%
Population Hoechst High Intensity Objects (%) [2, 3]: 5% and 10%
Population Membrane Permeable-Phenotype (%) [2, 3]: 0%
Population Mitochondria Different-Phenotype (%) [2, 3]: 53% and 61%
Population Mitotic Cells (%) [2, 3]: 63% and 47%
Population Normal (%) [2, 3]: 94% and 89%
Population Pyknosed Nuclei (%) [2, 3]: 14% and 13%
Population Tubulin-Different-Phenotype (%) [2, 3]: 32% and 23%
Total Cell Count [2, 3]: 376 and 324
Population Apoptotic (%) [2, 4]: 30% and 57%
Population Fragmented Nuclei (%) [2, 4]: 7%
Population Healthy Nuclei (%) [2, 4]: 77% and 75%
Population Hoechst High Intensity Objects (%) [2, 4]: 6% and 14%
Population Membrane Permeable-Phenotype (%) [2, 4]: 0%
Population Mitochondria Different-Phenotype (%) [2, 4]: 45% and 68%
Population Mitotic Cells (%) [2, 4]: 69% and 42%
Population Normal (%) [2, 4]: 93% and 85%
Population Pyknosed Nuclei (%) [2, 4]: 14% and 17%
Population Tubulin-Different-Phenotype (%) [2, 4]: 35%
Total Cell Count [2, 4]: 480 and 370
Population Apoptotic (%) [2, 5]: 30% and 45%
Population Fragmented Nuclei (%) [2, 5]: 7% and 6%
Population Healthy Nuclei (%) [2, 5]: 76% and 78%
Population Hoechst High Intensity Objects (%) [2, 5]: 3% and 10%
Population Membrane Permeable-Phenotype (%) [2, 5]: 0%
Population Mitochondria Different-Phenotype (%) [2, 5]: 44% and 37%
Population Mitotic Cells (%) [2, 5]: 69% and 54%
Population Normal (%) [2, 5]: 96% and 89%
